How the values were obtained:
U-937 [1] = test: In vitro inhibitory concentration required to inhibit the growth of U937 cells was determined at 0 hr by mitotic block reversibility assay; assay type: functional; conditions: Homo sapiens, U-937, 0 h
U-937 [2] = test: In vitro inhibitory concentration required to inhibit the growth of U937 cells was determined at 10 hr by mitotic block reversibility assay; assay type: functional; conditions: Homo sapiens, U-937, 10 h
Procedure, shortened: (§1)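 Human histiocytic lymphoma U937 cells, read by flow cytometry. Scores whether a complete mitotic block is maintained 10 h after drug washout.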

[3] = In vitro reversibility ratio in U937 cells; assay type: functional, U-937; procedure, shortened: as §1
DLD-1 = test: In vitro inhibitory concentration required to inhibit the growth of DLD-1 cells under continuous exposure conditions for 3-4 days; assay type: functional, cell-based; conditions: Homo sapiens
Procedure, shortened: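 Human colon cancer DLD-1 cells grown under continuous drug exposure for 3–4 days. Growth inhibition measured and IC50 reported ± SEM, n = number of experiments.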

P388 = test: Fold resistance calculated as the inhibition concentration ratio between retrovirally transformed murine P388/VMDRC.04 and parental P388 cells; assay type: functional
Procedure, shortened: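 Readout of P-glycoprotein (PgP) susceptibility: IC50 in the retrovirally transformed P388/VMDRC.04 line divided by IC50 in parental P388 cells, giving fold resistance.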

| SMILES | IC99 (U-937 [1]) | IC99 (U-937 [2]) | Reversibility ratio [3] | IC50 (DLD-1) | FR (P388) |
| --- | --- | --- | --- | --- | --- |
| C=C1C[C@@H]2CC[C@@]34C[C@@H]5O[C@@H]6C(O[C@H]7CC[C@H](CC(=O)C[C@@H]8[C@@H](OC)[C@@H](C[C@H](O)COS(C)(=O)=O)O[C@H]8C[C@H]8O[C@@H](CC[C@@H]1O2)C[C@@H](C)C8=C)O[C@@H]7[C@@H]6O3)[C@H]5O4 | 0.003 µM | 0.03 µM | 10 | 0.8 nM | 3 |
| C=C1C[C@@H]2CC[C@@]34C[C@@H]5O[C@@H]6C(O[C@H]7CC[C@H](CC(=O)C[C@@H]8[C@@H](OC)[C@@H](C[C@H](O)COS(=O)(=O)c9ccc(C)cc9)O[C@H]8C[C@H]8O[C@@H](CC[C@@H]1O2)C[C@@H](C)C8=C)O[C@@H]7[C@@H]6O3)[C@H]5O4 | 0.007 µM | 0.03 µM | 4 | 2 nM | 2.4 |
| C=C1C[C@@H]2CC[C@@]34C[C@@H]5O[C@@H]6C(O[C@H]7CC[C@H](CC(=O)O[C@@H]8[C@@H](C)[C@@H]9O[C@H](CO)[C@@H](O)C[C@@H]9O[C@H]8C[C@H]8O[C@@H](CC[C@@H]1O2)C[C@@H](C)C8=C)O[C@@H]7[C@@H]6O3)[C@H]5O4 | 0.009 µM | – | 24 | – | – |
| C=C1C[C@@H]2CC[C@@]34C[C@@H]5O[C@@H]6C(O[C@H]7CC[C@H](CC(=O)C[C@@H]8[C@@H](OC)[C@@H](C[C@H](O)CO)O[C@H]8C[C@H]8O[C@@H](CC[C@@H]1O2)C[C@@H](C)C8=C)O[C@@H]7[C@@H]6O3)[C@H]5O4 | 0.003 µM | 0.038 µM | 13 | 1 nM | 9.7 |
| C=C1C[C@@H]2CC[C@@]34C[C@@H]5O[C@@H]6C(O[C@H]7CC[C@H](CC(=O)C[C@@H]8[C@@H](OC)[C@@H](C[C@H](O)CC#N)O[C@H]8C[C@H]8O[C@@H](CC[C@@H]1O2)C[C@@H](C)C8=C)O[C@@H]7[C@@H]6O3)[C@H]5O4 | 0.002 µM | 0.03 µM | 15 | 0.49 nM | 7 |
| C=C1C[C@@H]2CC[C@@]34C[C@@H]5O[C@@H]6C(O[C@H]7CC[C@H](CC(=O)C[C@@H]8[C@@H](OC)[C@@H](C[C@H](O)CSc9ccc(OC)cc9)O[C@H]8C[C@H]8O[C@@H](CC[C@@H]1O2)C[C@@H](C)C8=C)O[C@@H]7[C@@H]6O3)[C@H]5O4 | 0.003 µM | 0.03 µM | 10 | 0.71 nM | 1.7 |
| C=C1C[C@@H]2CC[C@@]34C[C@@H]5O[C@@H]6C(O[C@H]7CC[C@H](CC(=O)O[C@@H]8[C@@H](C)[C@@H]9O[C@@H]%10C[C@]%11(C[C@@H]%12O[C@]%13(C[C@H](C)[C@@H]%14O[C@H]([C@@H](O)C[C@@H](O)CO)C[C@@H]%14O%13)C[C@H](C)[C@@H]%12O%11)O[C@@H]%10C[C@@H]9O[C@H]8C[C@H]8O[C@@H](CC[C@@H]1O2)C[C@@H](C)C8=C)O[C@@H]7[C@@H]6O3)[C@H]5O4 | 0.008 µM | 0.025 µM | 3 | 0.74 nM | 2.8 |
| C=C1C[C@@H]2CC[C@@]34C[C@@H]5O[C@@H]6C(O[C@H]7CC[C@H](CC(=O)C[C@@H]8[C@@H](OC)[C@@H](C[C@H](O)COC(=O)Nc9ccc(OC)cc9)O[C@H]8C[C@H]8O[C@@H](CC[C@@H]1O2)C[C@@H](C)C8=C)O[C@@H]7[C@@H]6O3)[C@H]5O4 | 0.003 µM | 0.03 µM | 10 | 0.86 nM | 5.8 |
| C=C1C[C@@H]2CC[C@@]34C[C@@H]5O[C@@H]6C(O[C@H]7CC[C@H](CC(=O)C[C@@H]8[C@@H](OC)[C@@H](C[C@H](O)CS(=O)(=O)c9ccc(Cl)cc9)O[C@H]8C[C@H]8O[C@@H](CC[C@@H]1O2)C[C@@H](C)C8=C)O[C@@H]7[C@@H]6O3)[C@H]5O4 | 0.003 µM | 0.03 µM | 10 | 0.66 nM | 3.2 |
| C=C1C[C@@H]2CC[C@@]34C[C@@H]5O[C@@H]6C(O[C@H]7CC[C@H](CC(=O)C[C@@H]8[C@@H](OC)[C@@H](C[C@@H](O)CO)O[C@H]8C[C@H]8O[C@@H](CC[C@@H]1O2)C[C@@H](C)C8=C)O[C@@H]7[C@@H]6O3)[C@H]5O4 | 0.003 µM | 0.1 µM | 33 | 1.9 nM | 13 |
| C=C1C[C@@H]2CC[C@@]34C[C@@H]5O[C@@H]6C(O[C@H]7CC[C@H](CC(=O)C[C@@H]8[C@@H](OC)[C@@H](C[C@H](O)CNC)O[C@H]8C[C@H]8O[C@@H](CC[C@@H]1O2)C[C@@H](C)C8=C)O[C@@H]7[C@@H]6O3)[C@H]5O4 | 0.01 µM | 0.01 µM | 1 | 3.3 nM | 7 |
| C=C1C[C@@H]2CC[C@@]34C[C@@H]5O[C@@H]6C(O[C@H]7CC[C@H](CC(=O)C[C@@H]8[C@@H](OC)[C@@H](C[C@H](O)CS(=O)(=O)c9ccc(OC)cc9)O[C@H]8C[C@H]8O[C@@H](CC[C@@H]1O2)C[C@@H](C)C8=C)O[C@@H]7[C@@H]6O3)[C@H]5O4 | 0.003 µM | 0.03 µM | 10 | 0.74 nM | 3.4 |
| C=C1C[C@@H]2CC[C@@]34C[C@@H]5O[C@@H]6C(O[C@H]7CC[C@H](CC(=O)O[C@@H]8[C@@H](OC)[C@H](O)[C@H](CCO)O[C@H]8C[C@H]8O[C@@H](CC[C@@H]1O2)C[C@@H](C)C8=C)O[C@@H]7[C@@H]6O3)[C@H]5O4 | 0.01 µM | – | 30 | – | – |
| C=C1C[C@@H]2CC[C@@]34C[C@@H]5O[C@@H]6C(O[C@H]7CC[C@H](CC(=O)O[C@@H]8[C@@H](OC)[C@@H](C[C@H](O)CO)O[C@H]8C[C@H]8O[C@@H](CC[C@@H]1O2)C[C@@H](C)C8=C)O[C@@H]7[C@@H]6O3)[C@H]5O4 | 0.002 µM | – | 8 | – | – |
| C=C1C[C@@H]2CC[C@@]34C[C@@H]5O[C@@H]6C(O[C@H]7CC[C@H](CC(=O)C[C@@H]8[C@@H](OC)[C@@H](C[C@H](O)COC(=O)Nc9ccc(Cl)cc9)O[C@H]8C[C@H]8O[C@@H](CC[C@@H]1O2)C[C@@H](C)C8=C)O[C@@H]7[C@@H]6O3)[C@H]5O4 | 0.003 µM | 0.065 µM | 22 | 1.3 nM | 8.6 |
| C=C1C[C@@H]2CC[C@@]34C[C@@H]5O[C@@H]6C(O[C@H]7CC[C@H](CC(=O)C[C@@H]8[C@@H](OC)[C@@H](C[C@H](O)COC(=O)Nc9ccccc9)O[C@H]8C[C@H]8O[C@@H](CC[C@@H]1O2)C[C@@H](C)C8=C)O[C@@H]7[C@@H]6O3)[C@H]5O4 | 0.003 µM | 0.065 µM | 22 | 1 nM | 5.7 |
| C=C1C[C@@H]2CC[C@@]34C[C@@H]5O[C@@H]6C(O[C@H]7CC[C@H](CC(=O)C[C@@H]8[C@@H](OC)[C@@H](C[C@H](O)CN=[N+]=[N-])O[C@H]8C[C@H]8O[C@@H](CC[C@@H]1O2)C[C@@H](C)C8=C)O[C@@H]7[C@@H]6O3)[C@H]5O4 | 0.003 µM | 0.03 µM | 10 | 0.53 nM | 1.9 |
| C=C1C[C@@H]2CC[C@@]34C[C@@H]5O[C@@H]6C(O[C@H]7CC[C@H](CC(=O)C[C@@H]8[C@@H](OC)[C@@H](C[C@H](O)CSc9ccc(Cl)cc9)O[C@H]8C[C@H]8O[C@@H](CC[C@@H]1O2)C[C@@H](C)C8=C)O[C@@H]7[C@@H]6O3)[C@H]5O4 | 0.01 µM | 0.2 µM | 20 | 1.2 nM | 2 |
| C=C1C[C@@H]2CC[C@@]34C[C@@H]5O[C@@H]6C(O[C@H]7CC[C@H](CC(=O)C[C@@H]8[C@@H](OC)[C@@H](CCO)O[C@H]8C[C@H]8O[C@@H](CC[C@@H]1O2)C[C@@H](C)C8=C)O[C@@H]7[C@@H]6O3)[C@H]5O4 | 0.003 µM | 0.1 µM | 33 | 0.66 nM | 8.5 |
| C=C1C[C@@H]2CC[C@@]34C[C@@H]5O[C@@H]6C(O[C@H]7CC[C@H](CC(=O)C[C@@H]8[C@@H](OC)[C@@H](CC(=O)CO)O[C@H]8C[C@H]8O[C@@H](CC[C@@H]1O2)C[C@@H](C)C8=C)O[C@@H]7[C@@H]6O3)[C@H]5O4 | 0.003 µM | 0.03 µM | 10 | 1.1 nM | 3.7 |
